Source: PubChem BioAssay (several laboratories)
Compounds with a hit are over-represented: about 3.7% of the library has one in this group of screens.
SR-BI uptake up = activators of SR-BI mediated DiI-HDL uptake, primary screen, ldlA[mSR-BI] CHO cells, DiI fluorescence | 3 h; 100 = double the neutral-control signal | AID 504775, 2011 | 320,000 compounds, 0.096% hits | activation, % at 12.5 µM;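 active = mean replicate activation of at least 60% and every replicate at or above 60%; inconclusive = mean or all-replicate condition met, but not both; inactive = mean below 60% and not all replicates reaching 60%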;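 note: 0% = median plate neutral-control signal and 100% = twice that signal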
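material = CHO ldlA[mSR-BI] cells | medium = Ham's F12 with 0.5% BSA, HEPES 25 mM, pH 7.4 | reagent = fluorescent DiI-HDL, 10 µg/mL final | compound dosing = single-point compound dose | incubation = 3 h, 37 °C | measured by = bottom-read fluorescence, 550/595 nm | measure = HDL uptake via cellular fluorescence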
AHR act = AHR activators, primary screen, cell-based, luminescence, luciferase reporter, human. AHR-responsive luciferase reporter cells. 320,000 compounds, 2.5% hits. Aryl hydrocarbon receptor (Homo sapiens), P35869. activation, % at 5 µM; in the data active = activation above about 47%;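 note: 0% = vehicle wells and 100% = reference agonist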
Target sequence (P35869 whole entry, looked up): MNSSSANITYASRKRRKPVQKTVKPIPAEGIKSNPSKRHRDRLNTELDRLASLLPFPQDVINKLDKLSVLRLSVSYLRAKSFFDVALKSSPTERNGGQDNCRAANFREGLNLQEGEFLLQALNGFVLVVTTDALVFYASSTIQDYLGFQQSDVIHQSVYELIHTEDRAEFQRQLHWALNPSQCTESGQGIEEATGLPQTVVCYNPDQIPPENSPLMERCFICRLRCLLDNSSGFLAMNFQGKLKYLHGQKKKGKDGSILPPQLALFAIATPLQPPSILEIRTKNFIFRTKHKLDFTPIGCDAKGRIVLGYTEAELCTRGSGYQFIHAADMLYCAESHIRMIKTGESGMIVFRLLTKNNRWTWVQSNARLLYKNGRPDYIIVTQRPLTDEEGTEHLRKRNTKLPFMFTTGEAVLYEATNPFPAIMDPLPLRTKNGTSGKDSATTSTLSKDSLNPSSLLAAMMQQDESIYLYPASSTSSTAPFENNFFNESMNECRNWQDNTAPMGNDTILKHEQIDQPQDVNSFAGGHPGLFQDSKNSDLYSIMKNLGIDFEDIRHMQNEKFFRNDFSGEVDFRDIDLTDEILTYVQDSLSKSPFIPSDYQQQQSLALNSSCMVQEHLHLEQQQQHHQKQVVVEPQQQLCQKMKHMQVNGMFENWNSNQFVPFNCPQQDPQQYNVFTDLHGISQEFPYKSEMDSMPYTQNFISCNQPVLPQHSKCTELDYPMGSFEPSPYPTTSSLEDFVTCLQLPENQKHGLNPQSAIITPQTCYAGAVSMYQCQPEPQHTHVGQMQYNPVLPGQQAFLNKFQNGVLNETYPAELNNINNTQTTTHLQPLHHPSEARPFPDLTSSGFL
GAA850 FXN act = FXN promoter activators, primary screen, cell-based, luciferase luminescence, HEK293 lucGAA850. HEK293 lucGAA850 FXN promoter luciferase reporter, 24 h; percent of 10 µM SAHA response. activation, % at 6 µM. 360,000 compounds, 0.56% hits;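 active = activation above the average of all compounds screened plus 3 SD, cutoff fixed separately per campaign, cut at about 7.5% in these data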;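 note: 0% = DMSO wells and 100% = 10 µM SAHA wells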
JMJD2C inh = inhibitors of GASC-1 histone demethylase, primary screen, biochemical, fluorescence, DELFIA europium. Lysine-specific demethylase 4C (Homo sapiens), Q9H3R0. GST-JMJD2C(1-420) H3K9me3 demethylation. inhibition, % at 2.35 µM. 330,000 compounds, 0.069% hits. AID 2099, 2009;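 active = more than half of a compound's replicate wells show inhibition beyond 50%, single wells judged on their own value; inconclusive = some, but no more than half, of replicates pass 50% inhibition; inactive = no replicate passes 50% inhibition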;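 note: signal counts dimethyl H3K9 product captured on neutravidin plate; 0% = median of DMSO wells and 100% = 0.3 times that DMSO median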
SR-BI DiI inh = inhibitors of SR-BI mediated HDL lipid uptake, primary screen, ldlA[mSR-BI] cells, fluorescence, single point. Scavenger receptor class B member 1 (Mus musculus), Q61009. 320,000 compounds, 0.96% hits. inhibition, % at 12.5 µM. AID 488896, 2010. ldlA[mSR-BI] CHO cells, DiI-HDL uptake fluorescence, 3 h;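 active = mean replicate inhibition of at least 70% and a set share of replicates each scoring 70 or more; inconclusive = meets just one of the two criteria; inactive = fails both criteria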;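 note: 0% = median of neutral control wells and 100% = median of positive control wells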
* = called active by the depositor; ? = inconclusive; nt = not tested or not shown.

SMILES	SR-BI uptake up	AHR act	GAA850 FXN act	JMJD2C inh	SR-BI DiI inh
COc1ccccc1C1CN=NC12CCCc1ccccc1C2=O (stereo not drawn)	-11	13	-2	-2	11
CCC1=NN(C(=O)c2ccccc2O)C(O)(c2ccccc2)C1 (stereo not drawn)	-120	29	-2	3	120*
CCN(CC)C(=O)CSc1nc2ncc(Br)cc2[nH]1	25	63*	-1	-7	-25
CCCN(CC(=O)Nc1cc(C)on1)CC(=O)Nc1ccccc1C	-2	-1	-1	11	2
Cc1cccc2c(N=Nc3ccccc3)c(O)[nH]c12	nt	76*	3	3	nt
COc1cccc(/C=N/NC(=O)c2cnn(-c3ccccc3)c2N)c1	-29	68*	5	0	29
CN(C#N)c1nccc(-c2cccs2)n1	-4	-10	1	-3	4
Cc1cc(Nc2ccc(Br)cc2F)n2nc(C)nc2n1	3	56*	-1	3	-3
Brc1ccc2[nH]c3c(N4CCc5ccccc5C4)ncnc3c2c1	nt	51*	nt	5	nt
CCn1c(COc2ccc(C)cc2)nc2ccccc21	11	-3	5	-3	-11
CCc1c(C(=O)Nc2cc(C)ccc2OC)[nH]c(C)c1C(C)=O	-50	52*	1	4	50
Cc1cccc(/C=N\NC(=O)c2ccccc2-n2cccc2)c1	-3	34	1	-2	3
COc1ccc(NC(=O)COc2cccc3c2CCN(C)C3=O)c(OC)c1	-48	77*	-1	-2	48
C=CCNC(=S)N1CCN(c2cc3c(cc2F)c(=O)c(C(=O)O)cn3CC)CC1	-58	-1	0	4	58
Cc1ccc(C)c(N(CC(=O)NC2CCCC2)C(=O)c2csnn2)c1	nt	4	0	-9	nt
CN(C)CCNc1ncnc2c1sc1nc(-c3ccccc3)c3c(c12)CCCC3	17	4	1	10	-17
CCOc1ccccc1NC(=O)c1ccc(OCC)c([N+](=O)[O-])c1	-73	1	3	-11	?
COC(=O)c1[nH]c2cc(OC)c(OC)cc2c1/C=N/Nc1ccccc1	-121	24	2	-5	121*
Cc1ccc(C(CC(N)=O)c2ccco2)cc1 (stereo not drawn)	71*	-3	-1	-7	-71
Cc1ccnc(NS(=O)(=O)c2ccc(NC(=O)c3ccc(C)o3)cc2)n1	8	2	-1	nt	-8
Cc1cccc2sc(NNC(=O)c3ccc(S(=O)(=O)N4CCc5ccccc5C4)cc3)nc12	-125	21	-2	-2	125*
O=C(Nc1ccc(Cl)c(Cl)c1)Nc1ccon1	5	71*	-4	12	-5
COc1ccc(S(=O)(=O)N(C)C2CCN(C)CC2)cc1	263*	2	0	33	-263
CN(Cc1cccc(F)c1)C(=O)c1ccc(S(=O)(=O)N2CCCCCC2)cc1	-18	-2	1	15	18
CCn1c2ccccc2c2c3ncc4cccn4c3ccc21	-58	66*	0	-3	58
SMILES	SR-BI uptake up	AHR act	GAA850 FXN act	JMJD2C inh	SR-BI DiI inh
CCOC(=O)C1=C(Nc2ccccc2)CC(C)(O)C(C(=O)OCC)C1c1ccccc1 (stereo not drawn)	64*	1	2	-6	-64
CSc1ccc(-c2nc3cnccn3c2Nc2ccc3c(c2)OCO3)cc1	5	188*	3	27	-5
Cc1cc(NC(=O)c2c(F)cccc2F)n(-c2nc3ccccc3[nH]2)n1	-66	17	1	1	66
COC(=O)[C@]1(C)N[C@H](CN(C)S(=O)(=O)c2ccc(C)cc2)[C@@H]2C(=O)N(Cc3ccccc3)C(=O)[C@@H]21	14	0	2	62*	-14
O=C(Nc1ccccc1)c1cccc(S(=O)(=O)Nc2ccccn2)c1	22	3	0	-2	-22
Cc1nc2ccccc2cc1C(=O)Nc1ccccc1Cl	-8	36	1	5	8
Cc1ccc(N=c2sc(C)c(C)n2C)cc1	2	77*	5	-3	-2
Brc1cccc(Nc2nc(-c3cccnc3)cs2)c1	-24	70*	6	0	24
Cc1ccc2c(c1)sc1nc(=O)n(-c3cccc(Cl)c3)c(=O)n12	-7	2	4	-4	7
CN1c2ccccc2C(=O)NC1c1ccc([N+](=O)[O-])s1 (stereo not drawn)	12	0	2	6	-12
CC1(C)N=C(/C=N/O)CN1O	-13	0	1	1	13
CC(=O)c1sc(-c2ccccc2)cc1N	-20	20	3	-10	20
O=C(N/N=C/c1ccc(Cl)s1)c1ccccc1[N+](=O)[O-]	-8	0	-1	-4	8
O=C(NC(=S)NCCc1ccccc1)c1ccccc1F	6	74*	2	11	-6
CCCCn1c(NC(=O)c2ccccc2)nc2ccccc21	-29	73*	1	0	29
CCOc1ccccc1NCc1cc(=O)oc2cc(C)c(O)cc12	-74	nt	-1	2	74*
Cc1cccn2c(=O)c3cc(C(=O)NCC4CCCO4)c(=N)n(CC4CCCO4)c3nc12 (stereo not drawn)	2	3	1	7	-2
Cc1cc2cc3c(=O)[nH]c(=O)[nH]c3nc2cc1C	nt	2	nt	-8	nt
Cc1cccc(NC(=S)Nc2ccccn2)c1	-1	58*	3	3	1
O=C(NNC(=S)NC(=O)c1ccccc1)c1ccc([N+](=O)[O-])cc1	6	3	0	9	-6
CCOc1ccc(CSCCNC(=S)Nc2ccc(OC)cc2)cc1	-25	3	-1	-2	25
C=CCSc1nc(N)c(C(=O)Nc2ccccc2OC)cc1C(=O)Nc1ccccc1	1	75*	2	5	-1
Cc1cccc(-c2noc(-c3ccoc3C)n2)c1	-14	5	6	-7	14
O=C(NNC1=C(C(=O)C(F)(F)F)CCC1)c1ccc(Br)cc1	-105	7	0	6	105*
COc1ccc(S(=O)(=O)N2CCCC(C(=O)N3CCCC3)C2)cc1OC (stereo not drawn)	-4	1	3	27	4
